Runt-SMMHC FRET: Runt domain-CBFb-SMMHC interaction inhibition | inhibition, % at 20 µM | Cerulean-Runt/Venus-CBFb-SMMHC FRET ratio 530/480, 1 h | actives 0.74% (n = 220,000) | AID 1434 | Q01196+Q13951;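 active means mean inhibition across duplicate retests at 20 µM reaching about 50%, limit read from the data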;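 further: 0% = DMSO wells and 100% = wells with excess untagged CBFb-SMMHC; inhibitors lower the FRET ratio by blocking Runt binding to CBFb-SMMHC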
RBBP9 inhibitor: blocks human serine hydrolase RBBP9; O75884; recombinant RBBP9, FP-Rh probe fluorescence polarization; inhibition, % at 7.94 µM; actives 0.2% (n = 220,000); AID 1515;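 active means inhibition above the campaign mean of all tested compounds plus 3 SD, cut at about 14% in these data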;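 further: plate controls were DMSO wells with RBBP9 for no effect and wells lacking RBBP9 protein for full effect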
Target sequence (O75884 whole entry, looked up): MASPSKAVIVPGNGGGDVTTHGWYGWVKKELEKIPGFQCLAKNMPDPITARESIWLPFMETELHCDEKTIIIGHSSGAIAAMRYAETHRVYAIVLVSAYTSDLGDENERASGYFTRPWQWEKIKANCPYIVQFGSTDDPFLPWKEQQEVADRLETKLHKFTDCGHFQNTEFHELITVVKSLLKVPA
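Controls: DMSO-treated enzyme wells and wells lacking RBBP9 | Material: RBBP9 protein | Technique: Fluorescence polarization | Replication: Single well per compound, no replicates | Buffer or medium: Tris-NaCl-Pluronic buffer, pH 8.0 | Timing: 30 min compound preincubation, 45 min probe labeling, 25 °C | Read-out basis: Percent inhibition from mP, scaled between DMSO and no-protein wells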
Runt-CBFb FRET: inhibitors of human RUNX1 Runt domain binding to CBFb; Q01196+Q13951; Cerulean-Runt/Venus-CBFb FRET ratio 530/480, 1 h; inhibition, % at 20 µM; actives 0.46% (n = 220,000); AID 1496;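 active means inhibition over about 50% at 20 µM in the single-dose screen, limit read from the data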;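 further: 0% = DMSO wells and 100% = excess unlabeled CBFb competitor control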
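test system = Cerulean-Runt domain fusion protein, energy donor | probe or stimulus = Venus-CBFb binding partner, 100 nM | incubation = two 1 h room-temperature incubations shielded from light | detection = fluorescence energy transfer, 422 nm excitation, 530/480 nm emission | measure = loss of energy transfer signal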
Hck-Nef inh: blocks Nef-activated human Hck kinase; P08631; Recombinant Hck-YEEI plus Nef, Z-Lyte FRET kinase assay; inhibition, % at 20 µM; actives 0.68% (n = 220,000);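 active means Hck-Nef kinase inhibition above about 50%, limit read from the data; inactive means inhibition below that limit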;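 further: 0% = DMSO with Hck plus Nef and 100% = Hck alone without Nef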
PfM18AAP inh: PfM18AAP enzyme inhibition. recombinant PfM18AAP, H-Glu-NHMec fluorogenic cleavage. inhibition, % at 7.35 µM. actives 1.2% (n = 290,000). AID 1822;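 active means inhibition above the campaign mean inhibition over all tested compounds plus 3 SD, cut at about 28% in these data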;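 further: 0% = plate median of test compound wells and 100% = 2 mM ZnCl2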
RanGTP-Imp inh: inhibitors of RanGTP-importin-beta interaction, primary screen, biochemical, FRET, CFP-Ran, YFP-importin-beta, homogeneous; cell-free CFP-Ran/YFP-importin-beta FRET ratio; inhibition, % (no concentration beside the values); actives 1.1% (n = 300,000);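 active means more than half of the replicate wells show a fall in the fluorescence ratio signal beyond about 16%, limit read from the data, passing the limit was not always enough; inconclusive means exactly half of the replicate wells pass the set limit; inactive means fewer than half of replicates pass the limit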;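 further: 0% = DMSO wells and 100% = Ran loaded with GDP instead of GTP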
An asterisk follows results filed as active; ? = inconclusive; . = no result shown. Only some compounds are listed: those with a hit (about 2.9% of all), similar ones and a draw of the others.

SMILES | Runt-SMMHC FRET | RBBP9 inhibitor | Runt-CBFb FRET | Hck-Nef inh | PfM18AAP inh | RanGTP-Imp inh
COc1cc(C)nc(NS(=O)(=O)c2ccccc2Cl)n1 | . | . | . | . | 1 | 3
COc1ccc(-n2c(C)nnc2SCC(=O)Nc2ccccc2F)cc1 | . | . | . | . | -6 | 3
N#CC1=C(N)Oc2cc(N)ccc2C1c1ccccc1F (stereo unspecified) | . | . | . | . | 24 | 121*
CCOC(=O)c1c(NC(C)=O)sc2c1CCN(Cc1ccccc1)C2 | . | . | . | . | 1 | 87*
c1cc(C(c2nnnn2C2CCCC2)N2CCOCC2)ccn1 (stereo unspecified) | -2 | -7 | 0 | 0 | -13 | ?
Cc1ccc(S(=O)(=O)NC(C(=O)Oc2ccc3c(C(F)(F)F)cc(=O)oc3c2)c2ccccc2)cc1 (stereo unspecified) | 59* | -4 | 19 | -1 | -4 | 36*
Cc1ccc(/C(N)=N/OC(=O)N2CCOCC2)cc1 | -120 | 1 | 74* | 0 | -3 | 3
O=C(c1cccnc1)n1nc(NCc2ccccc2)nc1NCc1ccccc1 | 0 | -7 | -5 | 18 | 28* | -2
O=C1CS/C(=N/N=C2CCCC2)N1 | 4 | -9 | 0 | 22 | 2 | 1
CCCCn1c(NC(=O)CC)c(C#N)c2nc3ccccc3nc21 | 11 | 0 | 4 | 23 | -2 | 5
Cc1cc(NC(=O)CCl)n(-c2nc3ccccc3s2)n1 | 0 | -4 | -5 | 59* | 3 | 0
O=C(Cc1ccccc1)N/N=C/c1ccc(S(=O)(=O)O)o1 | 0 | 7 | -2 | 13 | 2 | -4
CC(C)N1CCc2c(sc(NC(=S)NC(=O)c3ccccc3)c2C#N)C1 | 60* | -4 | 19 | 3 | 5 | 162*
CCOc1ccc(C(=O)NCC(=O)N2CC=C(c3ccccc3)CC2)cc1OCC | . | . | . | . | . | -4
NC1=NC(c2ccccc2)N=C(Nc2ccccc2)N1 (stereo unspecified) | -3 | -5 | 2 | 6 | -6 | -3
COc1ccccc1OCCNC(=O)CSC(=S)N1CCCC1 | . | . | . | . | . | -5
CC(C)n1c(SCC(=O)NCc2ccco2)nnc1C1CC1 | . | . | . | . | 28* | -2
CC1(C)CC(=O)C=C(Nc2ccc(F)c(Cl)c2)C1 | . | . | . | . | 5 | 4
COc1ccc(C(O)(C(C)C)C(CN2CCOCC2)c2ccc(Cl)cc2)cc1 (stereo unspecified) | . | . | . | . | -3 | 9
CCOc1ccc(Nc2nc(Cc3nnc(SCC(=O)NCc4ccco4)n3CC)cs2)cc1 | 5 | -2 | 5 | -1 | 30* | -1
Clc1ccc(-c2ccnc(-n3cccc3)n2)s1 | 68* | -2 | 13 | 5 | 5 | 2
NNc1cc([N+](=O)[O-])cc2c1C(=O)N(Cc1ccccc1)S2=O (stereo unspecified) | 29 | -5 | 30 | 14 | 42* | ?
Cc1nc2c([nH]1)C1(CCN(Cc3ccccc3)CC1)C(C#N)=C(N)O2 | 90* | -10 | 17 | 1 | 7 | .
COc1ccc(OC)c(/C=N\Nc2nccs2)c1 | . | . | . | . | . | -2
O=C1/C(=C/c2cccs2)SC(=S)N1NS(=O)(=O)c1ccccc1 | -4 | -9 | 0 | 78* | 4 | -1
SMILES | Runt-SMMHC FRET | RBBP9 inhibitor | Runt-CBFb FRET | Hck-Nef inh | PfM18AAP inh | RanGTP-Imp inh
Nc1ccc2[nH]ncc2c1 | 57* | -1 | 20 | 4 | 10 | ?
C/C(C/C(C)=C1/SC(=S)NC1=O)=C1\SC(=S)NC1=O | 20 | 3 | 37 | 75* | 29* | .
COc1cc(Cn2c(=O)c3c(OC)c(C)cnc3n(C)c2=O)cc(OC)c1 | . | . | . | . | 10 | 3
COc1ccccc1-n1ccnc(SCC(=O)NCCc2ccccc2)c1=O | . | . | . | . | . | 1
CCN(CC)c1ccc2c(c1)oc(=O)c1c(Cl)cc(=O)oc12 | 62* | -4 | 18 | 25 | -1 | 67*
CCOc1cc(C2C(C#N)=C(N)SC(N)=C2C#N)ccc1OCCN1CCOCC1 | 15 | -13 | 24 | 1 | 10 | ?
CC(O)c1cc2c(cc1NC(=O)c1cnn3c1NC(c1ccco1)CC3C(F)(F)F)OCO2 (stereo unspecified) | 4 | -9 | 3 | 7 | 29* | -1
